Screening data from PubChem BioAssay.
Shown are actives, neighbours in structure and some others; about 1.9% of the full set was active somewhere.
NTR1 agonist = agonists of human NTR1, primary screen, imaging, U2OS cells, beta-arrestin-GFP, high content; NTR1-U2OS beta-arrestin-GFP spot imaging, agonist mode; activation, % at 20 µM; 0.17% of 330,000 active; AID 493036, 2011;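 active means activation at or above 40% of the spot to cytoplasm intensity ratio, with at least 20 cells analyzed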;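 further: 0% = DMSO without peptide and 100% = 100 nM NTR1 peptide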
MC4R antag cAMP = MC4R antagonists of cAMP signaling, primary screen, cell-based, TR-FRET, antagonist arm of biased-ligand search. Melanocortin receptor 4 (Homo sapiens), P32245. MC4R-expressing cells, MTII-stimulated cAMP, LANCE TR-FRET. inhibition, % at 6.5 µM. 0.48% of 360,000 active;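 active means inhibition above its plate's cutoff, the mean of tested wells on that plate plus 3 SD, cut at about 29% in these data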;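 further: 0% = Melanotan II alone and 100% = Melanotan II plus saturating MCL0020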
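Test system: U2OS cells stably expressing human melanocortin 4 receptor (MC4R); also added: Melanotan II challenge; compound: 6.5 µM single dose; timing: 30-min compound preincubation, 1-h Melanotan II challenge, 1-h detection, room temperature; signal: Eu-cAMP/anti-cAMP TR-FRET, emission 671 nm; repeats: one well per compound, no replicates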
MC4R barr agon = MC4R agonists recruiting beta-arrestin, primary screen, cell-based, luminescence, agonist arm of biased-ligand search; U2OS MC4R beta-arrestin complementation; percent of melanotan II response, DMSO zero; activation, % at 8.9 µM; 0.98% of 360,000 active; AID 540308, 2011;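 active means activation above a per-plate cutoff, the mean activation of sample wells on that plate plus 3 SD, cut at about 8% in these data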
TLR4-MyD88 BLA = inhibitors of TLR4-MyD88 association in cells, primary screen, cell-based, HeLa CL3-4, BLA complementation, FRET ratio. Toll-like receptor 4 (Homo sapiens) + Myeloid differentiation primary response protein …. HeLa CL3-4 TLR4/MyD88 BLA complementation. inhibition, % at 8.4 µM. 0.18% of 200,000 active; in the data active means inhibition above about 25%;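 further: 0% = vehicle and 100% = reference inhibitor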
NOD2 RIPK2 PPI = NOD2-RIPK2 binding disruptors in cells, primary screen, fluorescence, CHO cells, BLA complementation; Receptor-interacting serine/threonine-protein kinase 2 (Homo sapiens), O43353; CCF4 ratio; inhibition, % at 4.98 µM; 0.38% of 360,000 active; in the data active means inhibition above about 21%;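 further: 0% = vehicle only and 100% = reference blocker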
TLR9-MyD88 inh = inhibitors of TLR9-MyD88 association in cells, primary screen, cell-based, CHO, BLA complementation, fluorescence; 0.21% of 340,000 active; inhibition, % at 4.98 µM; CCF4 FRET ratio; AID 504734, 2011;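 active means inhibition above the mean over all tested compounds plus 3 SD, cut at about 21% in these data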;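 further: 0% = DMSO only wells and 100% = clavulanate BLA inhibitor control wells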
MC4R barr conf = MC4R beta-arrestin agonists, retest, confirmation, cell-based, luminescence, U2OS. shares compounds with MC4R barr agon. U2OS MC4R beta-arrestin recruitment; scaled DMSO 0%, Melanotan II 100%. activation, % at 8.9 µM. 31% of 2,400 active;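 active means mean activation across replicates above the hit cutoff set in the earlier primary screen, cut at about 8% in these data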
MOR-DOR barr ag = agonists of MOR-DOR heterodimerization, counter-screen for MC4R biased agonist project, cell-based, luminescence | U2OS PathHunter beta-arrestin, beta-gal luminescence; percent of deltorphin B response, DMSO zero | shares compounds with MC4R barr agon | activation, % at 9.2 µM | 5.8% of 2,400 active;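 active means mean activation across replicates exceeds the hit threshold derived in the earlier primary screen, cut at about 18% in these data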;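 further: 100% = deltorphin B at 0.9 µM final and 0% = DMSO alone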
* marks the source's active call; other numbers are inactive results; nt = no result shown.

SMILES	NTR1 agonist	MC4R antag cAMP	MC4R barr agon	TLR4-MyD88 BLA	NOD2 RIPK2 PPI	TLR9-MyD88 inh	MC4R barr conf	MOR-DOR barr ag
O=C(Nc1ccccc1)c1cc2ccccc2c(=O)s1	3	-4	13*	-11	-6	4	0	5
CCOc1ccc(NC(=O)CC(c2ccccc2)c2ccc(F)cc2)cc1 (stereo not drawn)	0	4	17*	1	-2	1	0	6
Oc1ccccc1-c1nc(NCc2ccco2)c2ccccc2n1	10	-5	13*	-5	-2	8	6	3
Cc1cccc(OCC(=O)NNc2c3ccccc3nc3ccccc23)c1	36	0	3	8	-14	3	nt	nt
COc1ccc(-c2cc(NC(C)=O)c3ncc(-c4ccc(F)cc4)n3c2)cc1OC	nt	14	22*	nt	0	nt	26*	6
COc1ccc(OC)c(C=Nc2ccccc2-c2nc3ccccc3[nH]2)c1	3	13	0	5	4	6	nt	nt
CC(C)(C)c1ccccc1NC(=O)Nc1nc(C(N)Cc2ccc(F)cc2)cs1 (stereo not drawn)	nt	7	11*	nt	-8	nt	8	13
CC(C)N(C(=O)[C@H]1C[C@H](CC(=O)NCCN2CCOCC2)C(=O)N2CCc3c([nH]c4cc(CCC(=O)N(C)C)ccc34)[C@]12C)C(C)C	0	-2	-2	nt	11	6	nt	nt
Cc1cc(NC(=O)CSc2nc3c(C)cccc3cc2C)no1	2	3	-1	nt	-2	2	nt	nt
COc1cc(C(=O)N/N=C/c2cn(Cc3ccccc3)c3ccccc23)ccc1O	2	-3	-3	nt	-11	-13	nt	nt
CC1(c2ccc3c(c2)OCCO3)NC(=O)N(CC(=O)Nc2c(F)cccc2F)C1=O (stereo not drawn)	-2	2	-4	nt	-6	-11	nt	nt
CC(=O)Nc1cc(-c2cccc(F)c2)cn2c(-c3ccc(S(C)(=O)=O)cc3)cnc12	nt	15	2	nt	1	nt	nt	nt
Cc1cccc(NC(=O)c2oc(=O)c3ccccc3c2-c2ccccc2)c1C	3	10	11*	-6	-1	1	1	3
COc1ccccc1-c1sc2ccccc2c1-c1ccc(OCCN2CCCCC2)cc1	7	6	5	nt	4	-5	nt	nt
S=C(Nc1ccccc1)N1CCn2c1nc1ccccc12	9	-2	24*	-15	0	0	0	nt
CSc1nc2ccc(NC(=O)COc3ccccc3F)cc2s1	2	1	10*	nt	8	7	0	3
Cc1cc(Br)ccc1SCC(=O)OC/C(O)=C(\C#N)c1nc2ccccc2[nH]1	4	20	12*	nt	2	4	3	2
Cc1cccc(C)c1OC(=O)CSc1nnc(-c2ccccc2O)o1	9	3	54*	4	-20	1	8.2*	4
CCCCOc1ccc(C(=O)N/C(=C\c2cccc([N+](=O)[O-])c2)C(=O)OC(C)C)cc1	1	12	4	8	-6	-8	nt	nt
COc1ccc2cc1Oc1ccc(cc1)C[C@H]1c3c(cc(OC)c4c3Oc3c(ccc5c3[C@H](C2)N(C)CC5)O4)CCN1C	29	5	4	nt	3	-2	nt	nt
COC(=O)c1c(NC(=O)CC2SC(N)=NC2=O)sc2c1CCC(C(C)(C)C)C2 (stereo not drawn)	18	-1	10*	-20	-6	10	17*	2
COC(=O)c1ccccc1NC(=O)c1cccc(NC(=O)CSCc2ccccc2)c1C	2	-3	18*	6	-12	0	5	4
COc1ccc(NC(=O)c2cc3c(Cl)nc4ccccc4c3s2)cc1OC	14	5	11*	-23	-15	-7	7	8
CSc1ncccc1C(=O)N1CCC1(C)C(=O)NC(C)C (stereo not drawn)	nt	5	-2	nt	0	nt	nt	nt
CC(C)(C)[C@@H]1CCC(=O)N(CC[C@H](Sc2ccc(Br)cc2)c2ccccc2)CC1	7	6	0	nt	10	-5	nt	nt
SMILES	NTR1 agonist	MC4R antag cAMP	MC4R barr agon	TLR4-MyD88 BLA	NOD2 RIPK2 PPI	TLR9-MyD88 inh	MC4R barr conf	MOR-DOR barr ag
O=C1C=CC(=O)N1c1ccccn1	nt	2	-2	nt	4	5	nt	nt
CCOC(=O)CC1=C(C(=O)OCC)C(c2cccnc2)C(C#N)=C(N)O1 (stereo not drawn)	1	10	-1	-1	-5	2	nt	nt
CCOc1ccc(-c2cc(C(=O)Nc3cccc(C(F)(F)F)c3)[nH]n2)c(C)c1	nt	4	11*	nt	-3	nt	6	5
COc1ccc(Cc2nc3ccc(C(=O)N(C)CCc4cnn(C)c4)cc3o2)cc1OC	1	1	-1	nt	-7	3	nt	nt
Cc1nc(C(=O)N2CCc3c([nH]c4ccccc34)C2c2ccccn2)cs1 (stereo not drawn)	0	-4	-3	6	0	2	nt	nt
CCOCC(=O)Nc1c(C(=O)Nc2ccc(OC)cc2OC)oc2ccccc12	11	3	13*	-5	-19	-2	9.9*	6
OC1(C#Cc2c(-c3ccsc3)oc3ccc(N4CCOCC4)cc23)CCCCC1	18	19	13*	nt	1	-8	8	5
O=C(C[C@@H]1C=C[C@@H](NC(=O)C2CC2)[C@@H](CO)O1)NCc1ccccc1Cl	nt	nt	nt	nt	0	nt	nt	nt
CO[C@H]1CN(C)C(=O)c2ccc(NC(=O)C3CCC3)cc2OC[C@H](C)N(CC2CCCCC2)C[C@@H]1C	nt	nt	nt	nt	-1	nt	nt	nt
O=C(Nc1cccc(S(=O)(=O)N2CCOCC2)c1)c1c2c(nc3ccccc13)CCC2	0	11	-1	5	1	5	nt	nt
Cc1cc(NC(=O)CSc2nc(-c3ccc(Cl)cc3)cs2)no1	7	-3	18*	9	4	8	8	8
CC(C)(C)c1ccccc1NC(=O)Nc1nc(C(N)c2ccccc2)cs1 (stereo not drawn)	nt	5	0	nt	5	nt	nt	nt
COc1ccccc1NC(=S)NC(=O)c1ccc(-c2ccc(Cl)cc2)o1	10	13	20*	5	-7	2	0	2
